Results published in ChEMBL document CHEMBL4007410, “Fluorinated Chaperone-β-Cyclodextrin Formulations for β-Glucocerebrosidase Activity Enhancement in Neuronopathic Gaucher Disease” (J Med Chem, 2017).
The source made the active and inactive calls. No cut-off for these calls is given here.

Tests used:
[1] = biological target: T1, Lysosomal alpha-mannosidase (Homo sapiens) (UniProt O00754); experiment: Inhibition of human lysosomal alpha-mannosidase assessed as formation of 4-methylumbelliferone from 4-methylumbelliferyl alpha-D-glucopyranoside up to 200 uM by luminescence spectrophotometry
T1 sequence (whole entry): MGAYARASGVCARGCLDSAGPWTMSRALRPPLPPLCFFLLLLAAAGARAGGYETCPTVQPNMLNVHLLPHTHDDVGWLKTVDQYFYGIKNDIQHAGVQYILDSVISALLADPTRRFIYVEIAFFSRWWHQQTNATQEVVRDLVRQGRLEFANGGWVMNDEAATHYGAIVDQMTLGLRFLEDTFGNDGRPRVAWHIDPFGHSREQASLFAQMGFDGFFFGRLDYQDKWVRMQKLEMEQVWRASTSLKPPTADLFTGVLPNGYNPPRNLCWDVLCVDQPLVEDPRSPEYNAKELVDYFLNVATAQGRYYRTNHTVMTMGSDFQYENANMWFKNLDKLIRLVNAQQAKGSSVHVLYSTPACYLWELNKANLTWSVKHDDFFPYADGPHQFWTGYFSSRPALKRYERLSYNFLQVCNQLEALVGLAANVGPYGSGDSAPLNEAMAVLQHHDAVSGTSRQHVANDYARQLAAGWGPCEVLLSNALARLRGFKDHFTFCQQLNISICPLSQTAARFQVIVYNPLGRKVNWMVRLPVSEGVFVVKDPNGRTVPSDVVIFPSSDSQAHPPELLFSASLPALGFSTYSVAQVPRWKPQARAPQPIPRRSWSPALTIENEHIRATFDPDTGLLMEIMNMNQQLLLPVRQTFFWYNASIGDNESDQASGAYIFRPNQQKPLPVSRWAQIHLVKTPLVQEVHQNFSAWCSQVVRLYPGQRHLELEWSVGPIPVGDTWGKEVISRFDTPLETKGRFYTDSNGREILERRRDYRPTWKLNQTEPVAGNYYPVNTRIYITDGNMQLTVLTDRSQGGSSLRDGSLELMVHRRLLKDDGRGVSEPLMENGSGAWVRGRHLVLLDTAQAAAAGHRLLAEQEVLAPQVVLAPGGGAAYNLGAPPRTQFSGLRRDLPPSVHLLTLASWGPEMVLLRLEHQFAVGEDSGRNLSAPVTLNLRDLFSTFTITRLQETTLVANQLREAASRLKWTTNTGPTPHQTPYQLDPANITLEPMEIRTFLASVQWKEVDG
Procedure, shortened: (§1)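 Cells were scraped into ice-cold water (10⁶ cells/mL), sonicated and centrifuged, and protein was quantified. Lysate in 0.1% Triton X-100 was incubated at 37 °C with the matching 4-MU-conjugated glycoside in 0.1 M citrate, pH 4.5, with increasing chaperone or βCD-complex concentrations up to 200 μM. Reactions were stopped with glycine-NaOH, pH 10.7, and read at ex 340/em 460 nm.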

[2] = biological target: T2, Lysosomal acid glucosylceramidase (Homo sapiens, UniProt P04062); experiment: Inhibition of human GCase assessed as formation of 4-methylumbelliferone from […] at pH 7 in presence of beta-cyclodextrin by luminescence spectrophotometry
T2 sequence (P04062 whole entry): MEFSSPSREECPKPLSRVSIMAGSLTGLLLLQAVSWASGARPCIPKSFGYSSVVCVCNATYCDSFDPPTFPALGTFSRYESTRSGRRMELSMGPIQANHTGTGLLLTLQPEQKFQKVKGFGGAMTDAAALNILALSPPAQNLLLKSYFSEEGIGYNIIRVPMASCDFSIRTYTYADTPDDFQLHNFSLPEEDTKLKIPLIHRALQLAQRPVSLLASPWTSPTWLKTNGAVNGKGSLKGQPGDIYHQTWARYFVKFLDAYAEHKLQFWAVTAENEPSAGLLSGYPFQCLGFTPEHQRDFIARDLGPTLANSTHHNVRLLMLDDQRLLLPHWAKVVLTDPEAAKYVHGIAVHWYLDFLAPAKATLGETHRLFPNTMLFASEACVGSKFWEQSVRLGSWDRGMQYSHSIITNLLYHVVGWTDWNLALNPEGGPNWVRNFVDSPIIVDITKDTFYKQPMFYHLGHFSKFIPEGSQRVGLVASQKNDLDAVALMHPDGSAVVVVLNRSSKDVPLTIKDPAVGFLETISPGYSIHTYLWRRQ

[3] = test system: Escherichia coli; experiment: Inhibition of Escherichia coli beta-galactosidase 2 mM using beta-D-glycopyranoside after 10 to 30 mins in presence of beta-cyclodextrin by spectrophotometry
Procedure, shortened: (§2)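 Commercial glycosidases were assayed with o-nitrophenyl (E. coli β-galactosidase) or p-nitrophenyl glycoside substrate near KM. Buffer was phosphate, or phosphate-citrate for mannosidases and amyloglucosidase, at each enzyme's optimal pH. Enzyme was added last. Incubation ran 10-30 min at 37 °C (55 °C for amyloglucosidase), then was quenched with 1 M Na2CO3 and read at A405. Free compounds were tested up to 1 mM; 1:1 βCD complexes up to 2 mM.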

[4] = test system: Helix pomatia; experiment: Inhibition of Helix pomatia beta-mannosidase at 2 mM using beta-D-glycopyranoside after 10 to 30 mins in presence of beta-cyclodextrin by spectrophotometry; procedure, shortened: as §2
[5] = biological target: T3, Beta-mannosidase (Homo sapiens) (UniProt O00462); experiment: Inhibition of human lysosomal beta-mannosidase assessed as formation of 4-methylumbelliferone from 4-methylumbelliferyl […] up to 200 uM in presence of beta-cyclodextrin by luminescence spectrophotometry; procedure, shortened: as §1
T3 sequence (whole entry): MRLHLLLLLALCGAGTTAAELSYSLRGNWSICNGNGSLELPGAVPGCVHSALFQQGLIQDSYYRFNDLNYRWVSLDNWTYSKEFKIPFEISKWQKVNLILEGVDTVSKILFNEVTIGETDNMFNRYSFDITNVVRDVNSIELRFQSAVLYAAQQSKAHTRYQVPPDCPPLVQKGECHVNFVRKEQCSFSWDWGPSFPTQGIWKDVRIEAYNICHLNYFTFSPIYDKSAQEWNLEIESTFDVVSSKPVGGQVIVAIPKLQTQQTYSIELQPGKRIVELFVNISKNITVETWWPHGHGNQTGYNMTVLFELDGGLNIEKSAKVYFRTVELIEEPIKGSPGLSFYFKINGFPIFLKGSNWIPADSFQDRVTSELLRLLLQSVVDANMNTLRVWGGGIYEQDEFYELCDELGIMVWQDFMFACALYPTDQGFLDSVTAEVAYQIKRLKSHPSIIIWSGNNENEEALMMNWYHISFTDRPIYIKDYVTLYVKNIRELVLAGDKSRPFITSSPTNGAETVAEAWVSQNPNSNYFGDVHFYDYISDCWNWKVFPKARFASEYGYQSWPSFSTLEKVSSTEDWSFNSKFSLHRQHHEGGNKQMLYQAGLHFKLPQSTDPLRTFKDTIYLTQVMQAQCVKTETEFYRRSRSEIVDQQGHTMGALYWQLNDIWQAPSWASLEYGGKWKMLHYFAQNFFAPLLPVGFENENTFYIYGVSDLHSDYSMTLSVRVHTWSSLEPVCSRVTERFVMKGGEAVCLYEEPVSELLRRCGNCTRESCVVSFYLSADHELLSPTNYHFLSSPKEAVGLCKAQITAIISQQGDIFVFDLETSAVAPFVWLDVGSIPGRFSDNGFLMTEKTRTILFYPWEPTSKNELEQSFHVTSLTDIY

Row | Compound | inhibition [1] | Ki [2] [nM] | inhibition [3] | inhibition [4] | inhibition [5]
1 | O=C(CCC(F)(F)C(F)(F)C(F)(F)C(F)(F)C(F)(F)C(F)(F)F)NCCCCNC(=S)N1[C@@H]2CO[C@H]1[C@H](O)[C@@H](O)[C@@H]2O | inactive | 90 | inactive | inactive | Active
2 | O=C(CCC(F)(F)C(F)(F)C(F)(F)C(F)(F)F)NCCCCCCCCCNC(=S)N1[C@@H]2CO[C@H]1[C@H](O)[C@@H](O)[C@@H]2O | inactive | 900 | inactive | inactive | Active
3 | O=C(CCC(F)(F)C(F)(F)C(F)(F)C(F)(F)F)NCCCCNC(=S)N1[C@@H]2CO[C@H]1[C@H](O)[C@@H](O)[C@@H]2O | inactive | 300 | inactive | inactive | Active
4 | O=C(CCC(F)(F)C(F)(F)C(F)(F)C(F)(F)C(F)(F)C(F)(F)F)NCCCCCCCCCNC(=S)N1[C@@H]2CO[C@H]1[C@H](O)[C@@H](O)[C@@H]2O | inactive | 600 | inactive | inactive | Active
